Source: ChEMBL document CHEMBL1949539, “Synthesis and antikinetoplastid activity of a series of N,N'-substituted diamines” (Bioorg Med Chem Lett, 2012)

Experiments:
Trypanosoma brucei = experiment: Antitrypanosomal activity against Trypanosoma brucei MITat 427 clone 221a trypomastigotes after 3 days by alamar blue assay; type: functional, organism-based; conditions: 72 h
Leishmania donovani = experiment: Antileishmanial activity against Leishmania donovani S1 promastigotes after 72 hrs by alamar blue assay; type: functional, organism-based; conditions: S1, 72 h
[1] = Selectivity ratio of IC50 for african green monkey Vero cells to IC50 for Trypanosoma brucei MITat 427 clone 221a trypomastigotes; type: ADME, cell-based; conditions: read-out: Ratio IC50
Procedure, shortened: (§1)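 Selectivity index was calculated as the IC50 in Vero cells divided by the IC50 in the parasite.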

Trypanosoma cruzi = experiment: Antitrypanosomal activity against Trypanosoma cruzi clone CL-Brener epimastigotes after 14 days by alamar blue assay; type: functional, organism-based; conditions: 336 h
[2] = Selectivity ratio of IC50 for african green monkey Vero cells to IC50 for Leishmania donovani S1 promastigotes; type: ADME, cell-based; conditions: Vero cells versus Leishmania donovani S1 promastigotes, read-out: Ratio IC50; procedure, shortened: as §1
Vero [3] = experiment: Cytotoxicity against african green monkey Vero cells after 48 hrs by neutral red assay; type: cell-based; conditions: chlorocebus sabaeus
Vero [4] = experiment: Cytotoxicity against african green monkey Vero cells at 4.76 ug/ml after 48 hrs by neutral red assay; type: cell-based; conditions: chlorocebus sabaeus
[5] = Selectivity ratio of IC50 for african green monkey Vero cells to IC50 for Trypanosoma cruzi clone CL-Brener epimastigotes; type: ADME, cell-based; conditions: read-out: Ratio IC50; procedure, shortened: as §1

SMILES | IC50 (Trypanosoma brucei) [nM] | IC50 (Trypanosoma cruzi) [nM] | IC50 (Leishmania donovani) [nM] | selectivity ratio [1] | selectivity ratio [2] | IC50 (Vero [3]) [nM] | Activity (Vero [4]) | selectivity ratio [5]
COc1ccc(CNCCCCCCNCc2ccc(OC)cc2)cc1 | 220 | > 10000 | 6730 | 60 | 2 | 8320 | – | –
C[C@@H]1[C@H](O)[C@@H](C)/C=C/C=C/C=C/C=C/C=C/C=C/C=C/[C@H](O[C@@H]2O[C@H](C)[C@@H](O)[C@H](N)[C@@H]2O)C[C@@H]2O[C@](O)(C[C@@H](O)C[C@@H](O)[C@H](O)CC[C@@H](O)C[C@@H](O)CC(=O)O[C@H]1C)C[C@H](O)[C@H]2C(=O)O [AMPHOTERICIN B] | – | – | 320 | – | – | – | – | –
COc1ccc(CNCCCCNCc2ccc(OC)cc2)cc1 | 3200 | > 10000 | 8520 | > 5 | > 2 | – | Non-toxic | –
CC1CS(=O)(=O)CCN1/N=C/c1ccc([N+](=O)[O-])o1 (centres undefined) [NIFURTIMOX] | 1700 | 2100 | – | – | – | – | – | –
COc1ccc(CNCCCCCCCCNCc2ccc(OC)cc2)cc1 | 5500 | > 10000 | 1560 | > 2 | > 5 | – | Non-toxic | –
COc1ccc(CNCCCCNCc2ccc(OC)c(O)c2)cc1O | > 10000 | > 10000 | > 100000 | – | – | – | Non-toxic | –
COc1ccc(CNCCCNCc2ccc(OC)cc2)cc1 | 2040 | > 10000 | 1240 | > 7 | > 12 | – | Non-toxic | –
COc1ccc(CNCCCNCc2ccc(OC)c(O)c2)cc1O | > 10000 | > 10000 | > 100000 | – | – | – | Non-toxic | –
c1ccc(CNCCCNCc2ccccc2)cc1 | 6450 | > 10000 | 11000 | > 3 | > 27 | – | Non-toxic | –

More lines, main results first:

IC50 (Trypanosoma brucei) [nM] | IC50 (Trypanosoma cruzi) [nM] | SMILES | IC50 (Leishmania donovani) [nM] | selectivity ratio [1] | selectivity ratio [2] | IC50 (Vero [3]) [nM] | Activity (Vero [4]) | selectivity ratio [5]
960 | > 10000 | COc1ccc(CNCCCCCCCCCCNCc2ccc(OC)c(O)c2)cc1O | 4500 | > 11 | > 2 | – | Non-toxic | –
190 | 740 | COc1cc(CNCCCCCCNCc2ccc(OCc3ccccc3)c(OC)c2)ccc1OCc1ccccc1 | 210 | > 44 | > 40 | – | Non-toxic | > 11
170 | 730 | COc1cc(CNCCCCNCc2ccc(OCc3ccccc3)c(OC)c2)ccc1OCc1ccccc1 | 240 | 52 | 37 | 2700 | – | 12
> 10000 | 2300 | COc1ccc(CNCCCCCCCCCCNCc2ccc(OC)cc2)cc1 | 1450 | – | > 8 | – | Non-toxic | > 5
190 | 810 | COc1cc(CNCCCNCc2ccc(OCc3ccccc3)c(OC)c2)ccc1OCc1ccccc1 | 230 | 35 | 29 | 6650 | – | 8
> 10000 | > 10000 | COc1ccc(CNCCCCCCNCc2ccc(OC)c(O)c2)cc1O | 43800 | – | > 0.3 | – | Non-toxic | –
110 | 800 | COc1cc(CNCCCCCCCCCCNCc2ccc(OCc3ccccc3)c(OC)c2)ccc1OCc1ccccc1 | 1200 | > 67 | > 6 | – | Non-toxic | > 10
5500 | > 10000 | COc1ccc(CNCCCCCCCCNCc2ccc(OC)c(O)c2)cc1O | 44400 | > 2 | > 0.3 | – | Non-toxic | –
190 | 820 | COc1cc(CNCCCCCCCCNCc2ccc(OCc3ccccc3)c(OC)c2)ccc1OCc1ccccc1 | 220 | 24 | 21 | 2700 | – | 6
